Measured values reported in ChEMBL document CHEMBL1143032, “The concise synthesis of chalcone, indanone and indenone analogues of combretastatin A4” (Bioorg Med Chem, 2007).

Key:
[1] = Inhibition of bovine brain tubulin polymerization; parameters: species or system Bos taurus
In short: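 Tubulin assembly assay. The parameter measured was inhibition of the extent of assembly.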

MCF7 = test: Growth inhibition of MCF7 cells after 48 hrs; type: functional; conditions: Homo sapiens, MCF7, 48 h
CA46 = test: Growth inhibition of CA46 cells; type: functional; conditions: Homo sapiens

SMILES	IC50 [1] [nM]	GI50 (MCF7) [nM]	GI50 (CA46) [nM]
COc1ccc(/C=C(/C(=O)c2cc(OC)c(OC)c(OC)c2)c2ccc(OC)cc2)cc1	2500	> 1000	–
COc1ccc(C2=C(C(=O)c3cc(OC)c(O)c(OC)c3)c3cc(O)c(OC)cc3C2=O)cc1O	36000	–	–
COc1ccc(/C=C(\C(=O)c2cc(OC)c(OC)c(OC)c2)c2ccc(OC)cc2)cc1	6600	> 1000	–
COc1ccc(/C=C\c2cc(OC)c(OC)c(OC)c2)cc1O [COMBRETASTATIN A4]	–	26	–
COc1ccc(-c2[nH]c3cc(OC)ccc3c2C(=O)c2cc(OC)c(OC)c(OC)c2)cc1	–	–	45
COc1ccc(C2=C(C(=O)c3cc(OC)c(OC)c(OC)c3)C(=O)c3cc(OC)c(OC)c(OC)c32)cc1O	20000	–	–
